{
  "source": "ChEMBL document CHEMBL4014298",
  "about": "“Discovery of a series of 8-(1-phenylpyrrolidin-2-yl)-6-carboxamide-2-morpholino-4H-chromen-4-one as PI3Kβ/δ inhibitors for the treatment of PTEN-deficient tumours” (Bioorg Med Chem Lett, 2017)",
  "key": {"[1]": {"assay": "Lipophilicity, log D of the compound at pH 7.4", "conditions": "buffer"}, "[2]": {"target": "T1, Phosphatidylinositol 4,5-bisphosphate 3-kinase catalytic subunit beta isoform (Homo sapiens, UniProt P42338)", "T1 sequence (P42338 whole entry, canonical isoform)": "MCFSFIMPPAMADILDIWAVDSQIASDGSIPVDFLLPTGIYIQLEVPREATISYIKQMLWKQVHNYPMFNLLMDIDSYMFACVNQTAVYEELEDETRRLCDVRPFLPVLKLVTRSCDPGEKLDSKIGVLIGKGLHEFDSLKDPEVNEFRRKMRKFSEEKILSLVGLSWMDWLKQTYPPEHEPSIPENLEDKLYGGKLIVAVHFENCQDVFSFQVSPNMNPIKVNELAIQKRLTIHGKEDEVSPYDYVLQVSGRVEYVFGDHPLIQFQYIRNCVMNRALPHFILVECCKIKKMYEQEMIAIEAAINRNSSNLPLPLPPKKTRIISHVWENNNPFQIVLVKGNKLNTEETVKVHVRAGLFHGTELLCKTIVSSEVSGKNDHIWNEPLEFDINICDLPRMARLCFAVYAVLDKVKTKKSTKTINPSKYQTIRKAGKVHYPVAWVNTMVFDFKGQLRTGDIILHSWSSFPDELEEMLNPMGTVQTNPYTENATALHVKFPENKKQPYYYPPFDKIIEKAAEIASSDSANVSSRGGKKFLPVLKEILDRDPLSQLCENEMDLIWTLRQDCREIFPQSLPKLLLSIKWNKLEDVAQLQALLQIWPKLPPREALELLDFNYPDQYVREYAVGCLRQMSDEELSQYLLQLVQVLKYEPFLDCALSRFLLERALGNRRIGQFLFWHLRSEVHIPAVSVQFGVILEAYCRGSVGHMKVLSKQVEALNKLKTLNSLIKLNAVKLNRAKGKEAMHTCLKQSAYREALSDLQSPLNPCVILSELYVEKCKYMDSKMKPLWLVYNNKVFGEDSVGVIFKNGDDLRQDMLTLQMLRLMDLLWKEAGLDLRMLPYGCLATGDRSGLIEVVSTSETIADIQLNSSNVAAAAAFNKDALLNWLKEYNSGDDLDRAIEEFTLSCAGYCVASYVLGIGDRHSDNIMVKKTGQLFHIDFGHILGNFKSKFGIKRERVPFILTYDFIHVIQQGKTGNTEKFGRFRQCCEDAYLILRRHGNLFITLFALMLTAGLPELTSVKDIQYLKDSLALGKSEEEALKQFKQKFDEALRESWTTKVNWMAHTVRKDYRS", "assay": "Inhibition of PI3Kbeta in PTEN-deficient human MDA-MB-468 cells assessed as decrease in AKT phosphorylation at Ser473 measured after 2 hrs"}, "[3]": {"assay": "Inhibition of PI3Kalpha mutant in human BT474 cells assessed as decrease in AKT phosphorylation at Thr308 after 2 hrs", "format": "cell-based", "conditions": "BT-474, 2 h"}, "[4]": {"assay": "Intrinsic clearance in human hepatocytes assessed per million cells", "format": "ADME, cell-based, Hepatocyte", "conditions": "read-out: CLH"}, "[5]": {"assay": "Apparent permeability across apical to basolateral side in human Caco2 cells", "conditions": "Caco-2"}, "[6]": {"assay": "AUC in mouse at 30 umol/kg, po", "format": "ADME", "conditions": "in vivo"}, "[7]": {"target": "Phosphatidylinositol 4,5-bisphosphate 3-kinase catalytic subunit alpha isoform (Homo sapiens, UniProt P42336)", "sequence (P42336 whole entry, canonical isoform)": "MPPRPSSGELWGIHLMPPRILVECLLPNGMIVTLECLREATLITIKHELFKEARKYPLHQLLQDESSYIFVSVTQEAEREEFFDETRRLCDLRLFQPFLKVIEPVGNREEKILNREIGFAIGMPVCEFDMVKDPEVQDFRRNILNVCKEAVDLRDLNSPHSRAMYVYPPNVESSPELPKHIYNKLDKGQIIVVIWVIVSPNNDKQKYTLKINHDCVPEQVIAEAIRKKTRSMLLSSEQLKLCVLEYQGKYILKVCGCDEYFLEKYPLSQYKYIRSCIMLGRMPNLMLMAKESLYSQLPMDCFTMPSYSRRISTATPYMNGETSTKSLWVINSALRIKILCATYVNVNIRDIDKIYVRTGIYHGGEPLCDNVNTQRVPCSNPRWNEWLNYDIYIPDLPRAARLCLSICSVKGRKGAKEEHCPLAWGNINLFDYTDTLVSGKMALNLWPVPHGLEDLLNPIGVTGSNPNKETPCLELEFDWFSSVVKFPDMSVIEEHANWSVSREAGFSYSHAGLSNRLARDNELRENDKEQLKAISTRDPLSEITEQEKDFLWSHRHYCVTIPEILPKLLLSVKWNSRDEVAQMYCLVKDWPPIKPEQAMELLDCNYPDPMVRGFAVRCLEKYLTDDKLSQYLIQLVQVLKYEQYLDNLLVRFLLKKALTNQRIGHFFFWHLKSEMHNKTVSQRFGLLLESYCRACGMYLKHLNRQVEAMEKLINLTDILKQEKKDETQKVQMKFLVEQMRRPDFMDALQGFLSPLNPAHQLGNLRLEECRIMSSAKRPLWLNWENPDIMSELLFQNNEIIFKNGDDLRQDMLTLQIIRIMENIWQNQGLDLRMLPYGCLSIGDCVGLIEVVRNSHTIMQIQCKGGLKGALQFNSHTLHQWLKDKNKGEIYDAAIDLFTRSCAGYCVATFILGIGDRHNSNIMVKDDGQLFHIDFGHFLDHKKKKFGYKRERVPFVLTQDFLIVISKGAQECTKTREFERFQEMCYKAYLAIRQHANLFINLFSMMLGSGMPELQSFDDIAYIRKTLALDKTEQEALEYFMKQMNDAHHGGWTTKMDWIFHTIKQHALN", "assay": "Inhibition of recombinant human PI3Kalpha using PIP2 as substrate preincubated for 20 mins followed by substrate addition measured after 80 mins in presence of ATP by Kinase Glo luminescence assay"}, "[8]": {"target": "T1, Phosphatidylinositol 4,5-bisphosphate 3-kinase catalytic subunit beta isoform", "assay": "Inhibition of recombinant human PI3Kbeta using PIP2 as substrate preincubated for 20 mins followed by substrate addition measured after 80 mins in presence of ATP by Kinase Glo luminescence assay"}, "[9]": {"target": "Phosphatidylinositol 4,5-bisphosphate 3-kinase catalytic subunit gamma isoform (Homo sapiens, UniProt P48736)", "sequence (P48736 whole entry, canonical isoform)": "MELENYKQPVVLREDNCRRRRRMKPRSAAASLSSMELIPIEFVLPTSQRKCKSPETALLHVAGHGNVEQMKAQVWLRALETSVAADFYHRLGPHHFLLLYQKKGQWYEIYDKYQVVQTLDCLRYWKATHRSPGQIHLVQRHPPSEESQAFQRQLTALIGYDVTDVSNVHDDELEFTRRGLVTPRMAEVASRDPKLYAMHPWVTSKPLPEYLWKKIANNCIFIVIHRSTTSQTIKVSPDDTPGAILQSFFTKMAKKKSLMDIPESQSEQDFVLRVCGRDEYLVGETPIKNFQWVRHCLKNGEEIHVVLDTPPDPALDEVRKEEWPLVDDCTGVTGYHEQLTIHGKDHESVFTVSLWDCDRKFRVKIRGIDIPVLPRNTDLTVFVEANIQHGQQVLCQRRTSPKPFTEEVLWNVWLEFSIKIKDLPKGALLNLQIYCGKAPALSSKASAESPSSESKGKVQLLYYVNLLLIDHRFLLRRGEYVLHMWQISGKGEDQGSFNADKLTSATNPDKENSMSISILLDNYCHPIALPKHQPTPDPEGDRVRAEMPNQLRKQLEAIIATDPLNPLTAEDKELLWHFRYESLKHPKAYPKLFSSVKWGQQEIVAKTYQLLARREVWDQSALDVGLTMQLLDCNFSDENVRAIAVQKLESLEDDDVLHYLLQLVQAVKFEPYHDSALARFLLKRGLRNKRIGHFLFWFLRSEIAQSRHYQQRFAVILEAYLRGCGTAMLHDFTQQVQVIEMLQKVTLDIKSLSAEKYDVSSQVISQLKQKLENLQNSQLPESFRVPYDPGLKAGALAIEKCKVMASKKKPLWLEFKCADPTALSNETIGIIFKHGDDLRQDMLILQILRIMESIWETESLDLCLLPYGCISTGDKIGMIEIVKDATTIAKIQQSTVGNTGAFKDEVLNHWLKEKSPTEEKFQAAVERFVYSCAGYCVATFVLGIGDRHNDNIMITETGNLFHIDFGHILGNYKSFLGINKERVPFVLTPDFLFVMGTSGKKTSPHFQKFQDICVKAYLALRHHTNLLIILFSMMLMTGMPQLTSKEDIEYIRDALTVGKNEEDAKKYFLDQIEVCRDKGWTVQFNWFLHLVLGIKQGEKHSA", "assay": "Inhibition of recombinant human PI3Kgamma using PIP2 as substrate preincubated for 20 mins followed by substrate addition measured after 80 mins in presence of ATP by Kinase Glo luminescence assay", "procedure,_shortened": "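Enzyme IC50 against PI3Kγ, single determination (n=1).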"}, "[10]": {"target": "T2, Phosphatidylinositol 4,5-bisphosphate 3-kinase catalytic subunit delta isoform (Homo sapiens, UniProt O00329)", "T2 sequence (O00329 whole entry)": "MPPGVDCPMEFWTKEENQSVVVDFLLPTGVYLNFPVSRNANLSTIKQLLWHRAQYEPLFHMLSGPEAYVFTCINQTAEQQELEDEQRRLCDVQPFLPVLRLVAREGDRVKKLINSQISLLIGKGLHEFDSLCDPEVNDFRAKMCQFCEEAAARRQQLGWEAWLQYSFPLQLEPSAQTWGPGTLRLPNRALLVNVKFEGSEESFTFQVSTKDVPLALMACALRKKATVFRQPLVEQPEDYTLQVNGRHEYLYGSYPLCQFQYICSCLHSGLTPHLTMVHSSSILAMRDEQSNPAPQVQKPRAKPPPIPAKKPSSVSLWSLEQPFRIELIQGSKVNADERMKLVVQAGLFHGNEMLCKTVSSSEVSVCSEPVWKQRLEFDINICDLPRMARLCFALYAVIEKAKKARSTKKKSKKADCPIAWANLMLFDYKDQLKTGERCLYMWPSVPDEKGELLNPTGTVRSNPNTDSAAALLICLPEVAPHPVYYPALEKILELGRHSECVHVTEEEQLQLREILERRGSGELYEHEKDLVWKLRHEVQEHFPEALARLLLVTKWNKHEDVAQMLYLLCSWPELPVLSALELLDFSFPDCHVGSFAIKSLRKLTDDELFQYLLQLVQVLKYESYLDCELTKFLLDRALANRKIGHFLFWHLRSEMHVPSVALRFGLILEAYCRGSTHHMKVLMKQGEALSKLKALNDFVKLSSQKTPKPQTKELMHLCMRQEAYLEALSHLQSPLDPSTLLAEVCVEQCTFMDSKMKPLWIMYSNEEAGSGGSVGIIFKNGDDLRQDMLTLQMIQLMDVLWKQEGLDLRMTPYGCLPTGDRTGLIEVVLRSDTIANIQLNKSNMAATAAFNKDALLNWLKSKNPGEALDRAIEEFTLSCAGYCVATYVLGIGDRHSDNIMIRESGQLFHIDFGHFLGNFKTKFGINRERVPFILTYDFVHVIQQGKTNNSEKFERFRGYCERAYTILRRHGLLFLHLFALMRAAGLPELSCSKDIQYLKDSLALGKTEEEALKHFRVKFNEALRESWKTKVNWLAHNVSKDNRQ", "assay": "Inhibition of recombinant human PI3Kdelta using PIP2 as substrate preincubated for 20 mins followed by substrate addition measured after 80 mins in presence of ATP by Kinase Glo luminescence assay"}, "[11]": {"assay": "Clearance in mouse blood at 5 umol/kg, iv or 30 umol/kg, po", "format": "ADME, organism-based"}, "[12]": {"assay": "Volume of distribution at steady state in mouse blood at 5 umol/kg, iv or 30 umol/kg, po", "format": "ADME, organism-based", "conditions": "read-out: Vdss"}, "[13]": {"assay": "Oral bioavailability in mouse blood at 30 umol/kg", "format": "ADME, organism-based"}, "[14]": {"assay": "Fraction unbound in human plasma", "format": "ADME, cell-free", "procedure,_shortened": "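Plasma protein binding in mouse, dog or human plasma, reported as fraction unbound (%).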"}, "[15]": {"assay": "Intrinsic clearance in mouse hepatocytes assessed per million cells", "format": "ADME, cell-based, Hepatocyte", "conditions": "read-out: CLH", "procedure,_shortened": "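Intrinsic clearance measured in mouse or dog hepatocytes, expressed as CL_int in […].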"}, "[16]": {"organism": "Homo sapiens", "assay": "Selectivity ratio of IC50 for PI3Kalpha mutant in human BT474 cells to IC50 for PI3Kbeta in PTEN-deficient human MDA-MB-468 cells", "format": "cell-based", "procedure,_shortened": "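Ratio of two cellular IC50s. PI3Kα IC50 is from inhibition of AKT Thr308 phosphorylation in PIK3CA-mutant human breast ductal carcinoma BT474 cells. PI3Kβ IC50 is from inhibition of AKT Ser473 phosphorylation in PTEN-null breast adenocarcinoma MDA-MB-468 cells.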"}},
  "data": [
    {"smiles": "CN(CCO)C(=O)c1cc(C2CCCN2c2cc(F)cc(F)c2)c2oc(N3CCOCC3)cc(=O)c2c1", "note": "(racemic)", "values": [
      {"measurement": "logD", "setting": "[1]", "value": 2},
      {"measurement": "IC50", "setting": "[2]", "value": 2, "unit": "nM"},
      {"measurement": "IC50", "setting": "[3]", "value": 870, "unit": "nM"},
      {"measurement": "hepatocyte CLint", "setting": "[4]", "value": 4, "unit": "µL/min/1e6 cells"},
      {"measurement": "Papp A→B", "setting": "[5]", "value": 2.6, "unit": "×10⁻⁶ cm/s"},
      {"measurement": "AUC", "setting": "[6]", "value": 0.3, "unit": "µM·h"}
    ]},
    {"smiles": "CN1CCN(C(=O)c2cc([C@H]3CCCN3c3cc(F)cc(F)c3)c3oc(N4CCOCC4)cc(=O)c3c2)CC1", "values": [
      {"measurement": "logD", "setting": "[1]", "value": 2.3},
      {"measurement": "IC50", "setting": "[2]", "value": 2.3, "unit": "nM"},
      {"measurement": "IC50", "setting": "[3]", "value": 250, "unit": "nM"},
      {"measurement": "hepatocyte CLint", "setting": "[4]", "value": 11, "unit": "µL/min/1e6 cells"},
      {"measurement": "Papp A→B", "setting": "[5]", "value": 3.3, "unit": "×10⁻⁶ cm/s"}
    ]},
    {"smiles": "O=C(c1cc(C2CCCN2c2cc(F)cc(F)c2)c2oc(N3CCOCC3)cc(=O)c2c1)N1CCC(O)CC1", "note": "(racemic)", "values": [
      {"measurement": "logD", "setting": "[1]", "value": 2.3},
      {"measurement": "IC50", "setting": "[2]", "value": 3, "unit": "nM"},
      {"measurement": "IC50", "setting": "[3]", "value": 630, "unit": "nM"},
      {"measurement": "hepatocyte CLint", "setting": "[4]", "value": "< 3", "unit": "µL/min/1e6 cells"}
    ]},
    {"smiles": "O=C(c1cc(C2CCCN2c2ccc(F)cc2)c2oc(N3CCOCC3)cc(=O)c2c1)N1CCOCC1", "note": "(single isomer, unassigned)", "values": [
      {"measurement": "logD", "setting": "[1]", "value": 2.2},
      {"measurement": "IC50", "setting": "[2]", "value": 4.5, "unit": "nM"},
      {"measurement": "IC50", "setting": "[3]", "value": 1200, "unit": "nM"},
      {"measurement": "hepatocyte CLint", "setting": "[4]", "value": 8, "unit": "µL/min/1e6 cells"}
    ]},
    {"smiles": "CN(C)C(=O)c1cc([C@H]2CCCN2c2cccc(F)c2)c2oc(N3CCOCC3)cc(=O)c2c1", "values": [
      {"measurement": "logD", "setting": "[1]", "value": 2.5},
      {"measurement": "IC50", "setting": "[2]", "value": 1.2, "unit": "nM"},
      {"measurement": "IC50", "setting": "[3]", "value": 91, "unit": "nM"},
      {"measurement": "hepatocyte CLint", "setting": "[4]", "value": 15, "unit": "µL/min/1e6 cells"}
    ]},
    {"smiles": "O=C(c1cc([C@H]2CCCN2c2cccc(F)c2)c2oc(N3CCOCC3)cc(=O)c2c1)N1CCOCC1", "values": [
      {"measurement": "logD", "setting": "[1]", "value": 2.2},
      {"measurement": "IC50", "setting": "[2]", "value": 2.8, "unit": "nM"},
      {"measurement": "IC50", "setting": "[3]", "value": 300, "unit": "nM"},
      {"measurement": "hepatocyte CLint", "setting": "[4]", "value": 6, "unit": "µL/min/1e6 cells"},
      {"measurement": "Papp A→B", "setting": "[5]", "value": 14, "unit": "×10⁻⁶ cm/s"},
      {"measurement": "AUC", "setting": "[6]", "value": 1.7, "unit": "µM·h"},
      {"measurement": "IC50", "setting": "[7]", "value": 19, "unit": "nM"},
      {"measurement": "IC50", "setting": "[8]", "value": 6.1, "unit": "nM"},
      {"measurement": "IC50", "setting": "[9]", "value": 340, "unit": "nM"},
      {"measurement": "IC50", "setting": "[10]", "value": 5.1, "unit": "nM"},
      {"measurement": "clearance", "setting": "[11]", "value": 47, "unit": "mL/min/kg"},
      {"measurement": "Vd", "setting": "[12]", "value": 0.9, "unit": "L/kg"},
      {"measurement": "bioavailability", "setting": "[13]", "value": 18, "unit": "%"},
      {"measurement": "fraction unbound", "setting": "[14]", "value": 0.11},
      {"measurement": "hepatocyte CLint", "setting": "[15]", "value": 134, "unit": "µL/min/1e6 cells"}
    ]},
    {"smiles": "CN(C)C(=O)c1cc(C2CCCN2c2cc(F)cc(F)c2)c2oc(N3CCOCC3)cc(=O)c2c1", "note": "(racemic)", "values": [
      {"measurement": "logD", "setting": "[1]", "value": 2.7},
      {"measurement": "IC50", "setting": "[2]", "value": 1.2, "unit": "nM"},
      {"measurement": "IC50", "setting": "[3]", "value": 150, "unit": "nM"},
      {"measurement": "hepatocyte CLint", "setting": "[4]", "value": 17, "unit": "µL/min/1e6 cells"},
      {"measurement": "Papp A→B", "setting": "[5]", "value": 33, "unit": "×10⁻⁶ cm/s"},
      {"measurement": "AUC", "setting": "[6]", "value": 2.4, "unit": "µM·h"}
    ]},
    {"smiles": "CN(C)C(=O)c1cc([C@H]2CCCN2c2ccc(F)cc2)c2oc(N3CCOCC3)cc(=O)c2c1", "values": [
      {"measurement": "IC50", "setting": "[2]", "value": 3.4, "unit": "nM"},
      {"measurement": "IC50", "setting": "[3]", "value": 180, "unit": "nM"},
      {"measurement": "hepatocyte CLint", "setting": "[4]", "value": 14, "unit": "µL/min/1e6 cells"},
      {"measurement": "AUC", "setting": "[6]", "value": 1, "unit": "µM·h"},
      {"measurement": "IC50", "setting": "[7]", "value": 24, "unit": "nM"},
      {"measurement": "IC50", "setting": "[8]", "value": 6.7, "unit": "nM"},
      {"measurement": "IC50", "setting": "[9]", "value": 330, "unit": "nM"},
      {"measurement": "IC50", "setting": "[10]", "value": 8.2, "unit": "nM"},
      {"measurement": "Ratio IC50", "setting": "[16]", "value": 50}
    ]},
    {"smiles": "CN(C)C(=O)c1cc(C2CCCN2c2ccccc2)c2oc(N3CCOCC3)cc(=O)c2c1", "note": "(racemic)", "values": [
      {"measurement": "IC50", "setting": "[3]", "value": 480, "unit": "nM"},
      {"measurement": "hepatocyte CLint", "setting": "[4]", "value": 11, "unit": "µL/min/1e6 cells"},
      {"measurement": "AUC", "setting": "[6]", "value": 6, "unit": "µM·h"}
    ]},
    {"smiles": "Cc1cc([C@@H](C)Nc2ccccc2)c2nc(N3CCOCC3)cc(=O)n2c1", "values": [
      {"measurement": "logD", "setting": "[1]", "value": 3.6}
    ]}
  ]
}
